Bioassay records (PubChem BioAssay)
NR2E3 ag-1 – agonists of human NR2E3 nuclear receptor | inhibition of corepressor binding, % at 3.98 µM | Q9Y5X4 | 360,000 tested, 0.35% active | CHO-S Gal4-NCOR/VP16-NR2E3 two-hybrid, luciferase | AID 602229;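 active = inhibition above the mean of all tested compounds plus 3 SD, cut at about 70% in these data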;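 note: 0% = DMSO with NR2E3 transfected cells and 100% = cells lacking NR2E3 construct; higher means lower luciferase signal from less NR2E3 corepressor binding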
SMARCA2 act – activators of SMARCA2 function; MG213 cells, MMTV-luciferase reporter, dexamethasone, overnight; activation, % at 9.1 µM; 370,000 tested, 1% active; in the data active = activation above about 7.8%;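 note: 0% = vehicle wells and 100% = reference activator wells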
GalR3 antagonist – blocks the human galanin receptor 3. 360,000 tested, 0.44% active. inhibition, % at 3 µM. HEK293 GalR3-CNG cAMP membrane potential fluorescence; galR3 body fused to GalR1 C-terminus. AID 651719;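 active = inhibition above the screen-wide average plus 3 SD, cut at about 13% in these data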;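 note: forskolin and galanin both at EC90 stimulate the cells; cAMP rise reported by CNG channel membrane potential dye signal; 0% = forskolin plus galanin with DMSO and 100% = forskolin alone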
Target sequence (O60755 1-299 limits assumed): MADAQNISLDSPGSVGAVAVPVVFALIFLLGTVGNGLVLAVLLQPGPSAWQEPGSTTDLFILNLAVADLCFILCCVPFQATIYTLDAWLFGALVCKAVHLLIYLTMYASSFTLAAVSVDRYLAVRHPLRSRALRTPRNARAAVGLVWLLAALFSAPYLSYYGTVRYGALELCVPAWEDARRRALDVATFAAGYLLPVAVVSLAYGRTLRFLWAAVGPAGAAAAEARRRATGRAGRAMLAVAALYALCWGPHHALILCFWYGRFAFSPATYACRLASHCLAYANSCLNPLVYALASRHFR
NR2E3 ag-2 – agonists of human nuclear receptor NR2E3. GST-NR2E3/biotin-RetCOR TR-FRET, 1536-well. inhibition of corepressor binding, % at 4.78 µM. 320,000 tested, 0.12% active. AID 2300;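 active = percent inhibition above the cutoff of mean plus 3 SD of all tested compounds, set per screening campaign, cut at about 20% in these data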;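 note: 0% = DMSO wells and 100% = biotin wells as full block of FRET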
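Material: NR2E3–RetCOR corepressor complex / Amount: 1.35 nM GST-NR2E3 / Medium: Tris pH 7.5 / Compound: single nominal compound dose of 4.8 µM / Incubation: 5 h at 4 °C / Technique: TR-FRET, Eu(K)-anti-GST donor, streptavidin-D2 acceptor, ex 340, em 617/671 nm / Read-out basis: percent loss of FRET ratio relative to control wells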
NR2F2 inh – inhibitors of human COUP-TFII (NR2F2) | P24468 | HEK293T NGFI-A luciferase reporter, luminescence | inhibition, % at 8.6 µM | 370,000 tested, 0.7% active | AID 686940;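 active = inhibition above a per-plate cutoff, mean inhibition of test wells between control levels plus 3 SD, cut at about 38% in these data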;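 note: cells cotransfected with COUP-TFII expression vector driving the NGFI-A reporter; 0% = median of COUP-TF2 test wells and 100% = reporter-only cells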
NR2E3 ag confirm – NR2E3 agonism confirmed in two-hybrid assay | 2,300 tested, 51% active | shares compounds with NR2E3 ag-1 | CHO-S mammalian two-hybrid NR2E3-NCOR, luciferase luminescence | inhibition, % at 3.98 µM;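 active = average inhibition above a cutoff equal to the mean inhibition of all tested compounds plus one SD, cut at about 70% in these data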;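 note: 0% = DMSO in NR2E3 cells and 100% = DMSO in cells lacking NR2E3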
VP16 counter – GAL4-VP16 reporter inhibition in NR2E3 agonist counterscreen; AID 624379; inhibition, % at 3.98 µM; 2,300 tested, 29% active; shares compounds with NR2E3 ag-1; CHO-S GAL4-VP16 luciferase reporter, luminescence;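 active = mean inhibition above a cutoff equal to the average over all tested compounds plus one standard deviation, cut at about 70% in these data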;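 note: luciferase from a UAS reporter driven by GAL4-VP16 transactivation; 0% = DMSO with VP16-transfected cells and 100% = DMSO with cells lacking VP16; higher means less reporter light so more repression of VP16 activity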
Starred values were filed as active, the others as inactive; / = no result shown. Most compounds without a hit are left out; they make up all but 2.2% or so of the library.

SMILES	NR2E3 ag-1	SMARCA2 act	GalR3 antagonist	NR2E3 ag-2	NR2F2 inh	NR2E3 ag confirm	VP16 counter
Cn1c2ccccc2c(=O)c2ccc(NCc3ccc4c(c3)OCO4)cc21	-46	1	-3	/	-22	/	/
COc1ccc(S(=O)(=O)/N=C2/C=CC(=O)C(C)=C2C)cc1	-19	/	/	-1	/	/	/
Fc1ccc(-c2cc(-c3nnc4sc(-c5ccco5)nn34)[nH]n2)cc1	/	-1	/	/	-4	/	/
CSC(=S)NN=C(C)c1cccc(C)n1	66	4	-3	/	7	38	32
Cc1c2ccncc2cc2c1[nH]c1ccccc12	8	3	-6	/	10	/	/
O=C(CCNS(=O)(=O)c1ccc(OC(F)(F)F)cc1)N1CCN(C/C=C/c2ccccc2)CC1	55	-3	-3	3	25	56	45
CCOC(=O)[C@]12CCCCC/C=C\1N(CCc1ccc(Cl)cc1)C(=O)[C@H]2CC(=O)N1CCOCC1	/	-1	/	/	14	/	/
CCOC(=O)[C@]12CCCCC/C=C\1N(Cc1ccc(OC)cc1)C(=O)[C@H]2CC(=O)NCCc1ccccc1OC	/	-3	/	/	1	/	/
CC(=O)c1c(C)oc2ccc(N(C(C)=O)S(=O)(=O)c3ccc(Br)cc3)cc12	90*	3	1	7	2	90*	73*
NNC(=O)COc1cccc2cccnc12	-8	-2	-7	1	9	/	/
COc1ccc(CNC(=O)c2c(C)oc3c2C(=O)c2ccccc2C3=O)cc1	66	-6	1	-2	13	98*	50
COC(=O)C1=C(CN2CCCc3ccccc32)NC(=O)NC1c1ccc(F)cc1 (centres undefined)	84*	-11	5	2	96*	67	67
O=[N+]([O-])c1ccc(O)c(C2CCCCC2)c1	99*	-6	-2	/	-2	99*	92*
Cn1c(=O)cc(OCC(=O)N2CCN(c3ccccc3Cl)CC2)c2ccccc21	/	-2	/	/	-12	/	/
CCn1c2ccccc2c2cc(NC(=O)c3cc(OC)cc(OC)c3)ccc21	51	-1	3	3	-14	-4	9
CC(C)(C)N(Cc1cn(Cc2ccccc2)nn1)S(=O)(=O)c1ccc(N2CCCC2)cc1Br	/	-4	/	/	0	/	/
Cc1ccc(-c2noc(Cn3nc(C(=O)O)c4ccccc4c3=O)n2)cc1	-44	-4	-8	-2	8	/	/
Cc1nn(Cc2cccc(F)c2)c(C)c1NC(=O)c1ccc(COc2ccccc2Cl)cc1	79*	-9	-11	-2	13	94*	40
COc1ccc(CN(C)C(=O)C2CCCN(c3nc4ccccc4o3)C2)cc1 (centres undefined)	/	4	/	/	14	/	/
O=C(Nc1ccc(N2CCN(C(=O)c3ccccc3)CC2)cc1)c1ccc2c(c1)OCO2	66	3	-8	1	4	85*	46
COc1ccccc1Sc1nc(-c2ccccn2)ncc1OC	78*	1	-1	-4	17	45	-1
COc1cccc(OC[C@@H](O)CN2CCC(C(O)(c3ccccc3)c3ccccc3)CC2)c1	/	-4	/	/	-1	/	/
COc1ccc(C2C(C#N)=C(N)SC(N)=C2C#N)cc1OC	6	2	-3	11	-2	/	/
CCN1CCN(Cc2ccc(NC(=O)c3ccc(C)c(NC(=O)c4ccno4)c3)cc2C(F)(F)F)CC1	37	-5	5	2	9	55	15
Cc1cccc(C2(c3cccc(C)c3)CC2C(=O)Nc2ccc([N+](=O)[O-])cc2O)c1 (centres undefined)	86*	-10	-4	-4	12	74*	67
